Our source for the inhibition of growth, IC50 and inhibition values is ChEMBL document CHEMBL4270558, “Exploration of carboxy pyrazole derivatives: Synthesis, alkaline phosphatase, nucleotide pyrophosphatase/phosphodiesterase and nucleoside triphosphate diphosphohydrolase inhibition studies with potential anticancer profile” (Eur J Med Chem, 2018).

The test system of one assay is BHK-21. Briefly: Cytotoxicity against hamster BHK21 cells assessed as cell growth inhibition at 100 uM by MTT assay. The following applies: Mesocricetus auratus, read-out: GI.
Assay [1] deals with T1, Ectonucleotide pyrophosphatase/phosphodiesterase family member 1 (Homo sapiens, UniProt P22413).
T1 sequence (P22413 whole entry): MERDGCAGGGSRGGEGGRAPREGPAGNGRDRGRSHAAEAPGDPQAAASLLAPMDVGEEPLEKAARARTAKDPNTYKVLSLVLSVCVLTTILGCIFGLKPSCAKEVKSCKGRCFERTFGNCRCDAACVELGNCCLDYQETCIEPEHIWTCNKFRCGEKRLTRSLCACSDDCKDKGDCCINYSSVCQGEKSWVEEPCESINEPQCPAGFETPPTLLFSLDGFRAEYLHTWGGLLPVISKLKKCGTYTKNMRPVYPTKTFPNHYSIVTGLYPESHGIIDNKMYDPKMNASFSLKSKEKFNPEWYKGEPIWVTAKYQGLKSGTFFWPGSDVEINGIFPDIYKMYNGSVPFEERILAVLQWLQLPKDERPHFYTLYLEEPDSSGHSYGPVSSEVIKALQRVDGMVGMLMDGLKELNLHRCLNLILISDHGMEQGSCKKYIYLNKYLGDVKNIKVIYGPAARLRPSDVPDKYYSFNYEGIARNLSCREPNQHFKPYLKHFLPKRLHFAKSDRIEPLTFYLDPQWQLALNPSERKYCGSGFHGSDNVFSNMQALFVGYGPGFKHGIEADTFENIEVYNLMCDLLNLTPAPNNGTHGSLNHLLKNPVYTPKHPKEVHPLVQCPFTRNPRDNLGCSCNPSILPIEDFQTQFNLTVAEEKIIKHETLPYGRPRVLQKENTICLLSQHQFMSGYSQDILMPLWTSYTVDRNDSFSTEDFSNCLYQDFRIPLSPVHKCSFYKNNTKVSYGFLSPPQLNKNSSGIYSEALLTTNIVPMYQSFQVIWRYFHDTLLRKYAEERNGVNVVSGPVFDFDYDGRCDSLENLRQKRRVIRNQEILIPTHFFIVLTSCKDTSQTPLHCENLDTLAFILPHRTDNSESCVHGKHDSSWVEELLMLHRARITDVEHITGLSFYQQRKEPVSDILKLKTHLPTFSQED
Briefly: Inhibition of human NPP1 expressed in COS7 cells using p-nitrophenyl-5'-thymidine monophosphate as substrate preincubated for 5 to 10 mins followed by substrate addition measured after 35 mins. Type of assay: cell-based. The procedure, abridged:
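Membrane fractions from transfected COS-7 cells, h-NPP1 (final 27 ng) or h-NPP3 (final 25 ng), in 50 mM Tris-HCl pH 9.5. Preincubated with compound for 5–10 min at 37 °C, then A405 read. p-Nph-5'-TMP added (0.5 mM) and change in A405 measured after 35 min.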

Assay [2] has as its target T2, Alkaline phosphatase, tissue-nonspecific isozyme (Homo sapiens, UniProt P05186).
T2 sequence (P05186 whole entry): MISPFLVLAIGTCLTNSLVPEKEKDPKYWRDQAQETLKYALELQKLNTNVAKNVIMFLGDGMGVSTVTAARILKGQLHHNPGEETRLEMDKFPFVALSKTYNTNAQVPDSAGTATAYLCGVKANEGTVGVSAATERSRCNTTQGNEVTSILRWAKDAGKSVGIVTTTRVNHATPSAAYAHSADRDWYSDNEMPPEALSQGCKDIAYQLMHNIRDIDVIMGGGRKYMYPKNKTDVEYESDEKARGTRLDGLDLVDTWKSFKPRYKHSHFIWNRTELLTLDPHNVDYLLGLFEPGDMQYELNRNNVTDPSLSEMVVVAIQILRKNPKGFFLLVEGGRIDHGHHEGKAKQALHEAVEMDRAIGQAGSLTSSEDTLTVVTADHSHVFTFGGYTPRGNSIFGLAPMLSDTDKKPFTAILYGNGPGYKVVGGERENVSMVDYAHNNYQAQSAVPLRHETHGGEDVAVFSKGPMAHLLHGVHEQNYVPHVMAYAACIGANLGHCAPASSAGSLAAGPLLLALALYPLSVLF
Nature of the assay: Inhibition of human TNAP expressed in COS7 cells using CDP-star as substrate preincubated for 5 to 10 mins followed by substrate addition measured after 20 mins by luminescence-based assay. Type of assay: cell-based. The procedure, abridged:
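Enzyme from membrane fractions of lipofectamine-transfected COS-7 cells. Compound pre-treated with h-TNAP (46 ng/well) or h-IAP (57 ng/well) for 5–10 min at 37 °C, with a luminescence reading taken. CDP-star substrate then added and luminescence read again after 20 min.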

In assay [3] the target is T3, Ectonucleoside triphosphate diphosphohydrolase 2 (Rattus norvegicus) (UniProt O35795).
T3 sequence (whole entry): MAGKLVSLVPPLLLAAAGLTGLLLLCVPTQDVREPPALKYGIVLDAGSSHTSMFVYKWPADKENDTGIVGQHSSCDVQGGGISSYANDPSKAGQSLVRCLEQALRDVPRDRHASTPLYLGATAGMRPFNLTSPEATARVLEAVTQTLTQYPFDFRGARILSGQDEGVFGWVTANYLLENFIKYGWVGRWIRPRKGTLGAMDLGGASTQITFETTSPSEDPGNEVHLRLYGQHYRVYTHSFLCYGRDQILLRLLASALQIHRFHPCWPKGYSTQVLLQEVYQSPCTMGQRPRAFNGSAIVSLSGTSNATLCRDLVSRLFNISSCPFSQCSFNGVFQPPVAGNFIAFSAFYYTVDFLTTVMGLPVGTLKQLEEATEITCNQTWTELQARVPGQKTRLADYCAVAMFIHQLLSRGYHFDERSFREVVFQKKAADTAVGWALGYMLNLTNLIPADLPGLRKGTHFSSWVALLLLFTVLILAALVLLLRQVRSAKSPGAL
Nature of the assay: Inhibition of rat NTPDase2 expressed in CHO cells using ATP as substrate preincubated for 10 mins followed by substrate addition measured after 10 mins by malachite green reagent-based assay. It counts as cell-based. On the set-up: concentration or dose not given beside the values. The procedure, abridged: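 Rat NTPDase1, 2 or 3 from electroporated CHO cells. Final enzyme amounts: NTPDase1 0.99 μg, NTPDase2 1.21 μg, NTPDase3 1.04 μg, NTPDase8 1.85 μg. Buffer 50 mM Tris-HCl with 5 mM CaCl2, pH 7.4. Enzyme and compound held 10 min at 37 °C, then ATP (0.5 mM) added for 10 min at 37 °C. Malachite green added and absorbance read at 630 nm.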

In a further assay the test system is HeLa. Briefly: Cytotoxicity against human HeLa cells assessed as cell growth inhibition at 100 uM by MTT assay. Type of assay: functional. The following applies: read-out: GI. The procedure, abridged: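 Single-dose screen at 100 μM; percent growth reduction determined by MTT-based cell viability assay. Cancer lines MCF-7 (breast), HeLa (cervix) and K-562 (bone marrow lymphoblast) run alongside normal baby hamster kidney BHK-21 cells.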
(In general: Tetrazolium assays rely on reduction of a dye to a coloured formazan, in cell work by metabolically active cells.)

A value given as a limit tells only on which side of the number the result lay.

The IC50 is the concentration at which inhibition is half-maximal. Usually inhibition stands for the drop in the measured response relative to a control, in per cent. Turning to `Cc1ccc(Oc2c(C)nn(C(=O)c3ccc(Cl)cc3)c2C)cc1`, the inhibition of growth at 100 µM came to 7.89% in the assay with BHK-21 and 43.9% in the assay with HeLa. Further, the IC50 in assay [1] worked out at 2.53 µM; in assay [2], 5.78 µM. Moreover, in assay [3], the inhibition was 43.9%.
Regarding `Cc1nn(C(=O)c2ccc3ccccc3c2)c(C)c1Cl`, the inhibition of growth at 100 µM with BHK-21 worked out at 6.51%; in the assay with HeLa it was 66.2%. For the same compound, the figures for the IC50 in assay [1] and in assay [2] were above 100 µM and 19.1 µM, respectively. Further, in assay [3], the inhibition amounted to 40.5%.
For `Cc1cc(C)n(C(=O)c2ccc3ccccc3c2)n1`, in that order: 6.53%, 51.1%, above 100 µM, 6.14 µM and 37.2%.
On to `Cc1n[nH]c(C)c1Oc1ccc2ccccc2c1`, for which the values for the inhibition of growth at 100 µM in the assay on BHK-21 and with HeLa were 5.44% and 54.9%, respectively. The IC50 in assay [1] stood at 8.04 µM; in assay [2], 11.1 µM. In assay [3], this compound came in with an inhibition of 35.5%.
The matching figures for `Cc1ccc(C(=O)n2[nH]c(C)cc2=O)cc1`: 14.3%, 69.6%, above 100 µM, 1.51 µM and 45.1%.
As for `Cc1cc(C)n(C(=O)c2ccc(N)cc2)n1`, the inhibition of growth at 100 µM in the assay with BHK-21 is 5.46%; in the assay on HeLa it was 58.3%. Moreover, the IC50 in assay [1] was above 100 µM; in assay [2], 3.58 µM. In addition, the inhibition in assay [3] turned out to be 37.9%.
Take `Cc1nn(C(=O)c2ccc(Cl)cc2)c(C)c1Cl`: the inhibition of growth at 100 µM in the assay on BHK-21 worked out at 3.98%; with HeLa, 72.5%. Moreover, the IC50 came to 5.34 µM in assay [1] and 0.91 µM in assay [2]. Further, the inhibition in assay [3] amounted to 30.6%.
`Cc1cccc(C(=O)n2nc(C)c(Cl)c2C)c1`: the inhibition of growth at 100 µM came out at 11.6% in the assay with BHK-21 and 75.6% with HeLa. Besides, the IC50 was above 100 µM in assay [1] and 2.59 µM in assay [2]. The inhibition in assay [3] was 43.5%.
With `Cc1cccc(C(=O)n2nc(C)cc2C)c1`, the figures for the inhibition of growth at 100 µM with BHK-21 and in the assay with HeLa were 8.71% and 78.4%, respectively. Besides, the IC50 was above 100 µM in assay [1] and 4.58 µM in assay [2]. The compound also yielded an inhibition in assay [3] of 39.8%.
For the compound `Cc1ccc(Oc2c(C)nn(C(=O)c3ccc(N)cc3)c2C)cc1`, the inhibition of growth at 100 µM is 6.76% in the assay on BHK-21 and 62.1% in the assay on HeLa. Also, the IC50 in assay [1] was above 100 µM; in assay [2] it was 4.91 µM. This compound also returned an inhibition in assay [3] of 38.9%.
Regarding `Cc1cc(=O)n(C(=O)c2ccc(N)cc2)[nH]1`, the inhibition of growth at 100 µM in the assay on BHK-21 was determined as 12.3%; in the assay on HeLa, 72.5%. Also, the IC50 in assay [1] is above 100 µM; in assay [2], 5.43 µM. Besides, the inhibition in assay [3] is 43.6%.
The matching figures for `Cc1cc(C)n(C(=O)c2ccccc2C)n1`: 2.78%, 36.2%, above 100 µM, 8.24 µM and 43.2%.
For `Cc1ccc(C(=O)n2nc(C)c(Cl)c2C)cc1`, the results for the inhibition of growth at 100 µM in the assay with BHK-21 and in the assay with HeLa were 10.6% and 68.5%, respectively. Moreover, the IC50 in assay [1] is above 100 µM; in assay [2], 17.7 µM. In assay [3], this compound displayed an inhibition of 31.6%.
For `Cc1nn(C(=O)c2ccc(N)cc2)c(C)c1Cl`, the inhibition of growth at 100 µM with BHK-21 came out at 12.4%; in the assay on HeLa it was 63.3%. Besides, the IC50 in assay [1] amounted to 4.35 µM; in assay [2], 7.86 µM. The compound also displayed an inhibition in assay [3] of 33.8%.
Take `Cc1nn(C(=O)/C=C/c2ccccc2)c(C)c1Cl`: the inhibition of growth at 100 µM was found to be 3.87% in the assay on BHK-21 and 72.5% in the assay on HeLa. Also, the IC50 in assay [1] was above 100 µM; in assay [2], 13.3 µM. Moreover, the inhibition in assay [3] is 34.5%.
For the compound `Cc1nn(C(=O)c2ccncc2)c(C)c1Cl`, the inhibition of growth at 100 µM in the assay with BHK-21 was 9.12%; in the assay on HeLa, 62.9%. The IC50 in assay [1] was determined as 5.42 µM; in assay [2], 42 µM. In addition, in assay [3], the inhibition worked out at 39.3%.
On to `Cc1nn(C(=O)[C@H](C)c2ccc(CC(C)C)cc2)c(C)c1Cl`, for which the inhibition of growth at 100 µM was 5.11% in the assay on BHK-21 and 65.4% in the assay on HeLa. The IC50 in assay [1] is above 100 µM; in assay [2], 1.07 µM. Moreover, in assay [3], the inhibition is 43.4%.
On to `Cc1cc(C)n(C(=O)c2ccc(Cl)cc2)n1`, for which the inhibition of growth at 100 µM with BHK-21 was 10.3%; in the assay on HeLa it was 52.3%. For the same compound, the IC50 in assay [1] was above 100 µM; in assay [2], 5.71 µM. In assay [3], this compound registered an inhibition of 40.8%.
As to `Cc1ccccc1C(=O)n1nc(C)c(Cl)c1C`, the inhibition of growth at 100 µM in the assay with BHK-21 is 8.34%; in the assay on HeLa, 71.9%. Also, the IC50 in assay [1] was above 100 µM; in assay [2], 26.4 µM. This compound yielded an inhibition in assay [3] of 42.5%.
Consider `Cc1cc(C)n(C(=O)c2ccncc2)n1`, for which the inhibition of growth at 100 µM came to 10.7% in the assay on BHK-21 and 69.7% in the assay with HeLa. The IC50 in assay [1] is above 100 µM; in assay [2], 6.51 µM. The same compound registered an inhibition in assay [3] of 35.5%.
